Source: ChEMBL document CHEMBL1275420, “Transfer of embB codon 306 mutations into clinical Mycobacterium tuberculosis strains alters susceptibility to ethambutol, isoniazid, and rifampin” (2008)
≈ marks a conversion by molar mass, not a printed value. Calls of active or inactive are those of the source. No cut-off for these calls is given here.

Columns and labels:
[1] = tested on: Mycobacterium tuberculosis; experiment: Antimycobacterial activity against ethambutol-susceptible and rifampin-resistant Mycobacterium tuberculosis isolate NJT30167 expressing embB codon 306 ATG assessed as bacterial growth rate at sub MIC compound concentration by radiometric Bactec 460TB method; assay type: functional, organism-based
How it was run: (§1)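 Sub-MIC growth curves in Bactec 12B vials with isoniazid (strain 210 vs NJT210CTG also rifampin) at several sub-MIC levels. The daily growth index was followed. No-drug controls were inoculated at 1:100 dilution. Values are means and standard deviations of three independent experiments.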

[2] = tested on: Mycobacterium tuberculosis; experiment: Antimycobacterial activity against Mycobacterium tuberculosis isolate NJT210 expressing embB codon 306 CTG mutant assessed as bacterial growth rate at 0.03 ug/ml by radiometric Bactec 460TB method; assay type: functional, organism-based; how it was run: as §1
[3] = tested on: Mycobacterium tuberculosis; experiment: Antimycobacterial activity against ethambutol resistant Mycobacterium tuberculosis isolate NJT210EMB-R-C3 assessed as bacterial colony formation at 37 degC after 10 to 11 days by radiometric Bactec 460TB method; assay type: functional
[4] = tested on: Mycobacterium tuberculosis; experiment: Antimycobacterial activity against ethambutol resistant Mycobacterium tuberculosis isolate NJT210EMB-R-C2 assessed as bacterial colony formation at 37 degC after 10 to 11 days by radiometric Bactec 460TB method; assay type: functional
[5] = tested on: Mycobacterium tuberculosis; experiment: Antimycobacterial activity against ethambutol resistant Mycobacterium tuberculosis isolate NJT210EMB-R-C1 assessed as bacterial colony formation at 37 degC after 10 to 11 days by radiometric Bactec 460TB method; assay type: functional
[6] = tested on: Mycobacterium tuberculosis; experiment: Antimycobacterial activity against rifampin, ethambutol resistant Mycobacterium tuberculosis isolate NJT30167 expressing embB codon 306 ATG mutant at 37 degC after 3 to 4 weeks by radiometric Bactec 460TB method; assay type: functional
[7] = tested on: Mycobacterium tuberculosis; experiment: Antimycobacterial activity against rifampin, ethambutol resistant Mycobacterium tuberculosis isolate 30167 at 37 degC after 3 to 4 weeks by radiometric Bactec 460TB method; assay type: functional
[8] = tested on: Mycobacterium tuberculosis; experiment: Antimycobacterial activity against isoniazid, rifampin, ethambutol resistant Mycobacterium tuberculosis isolate NJT5310 expressing embB codon 306 ATG-GTG mutant at 37 degC after 3 to 4 weeks by radiometric Bactec 460TB method; assay type: functional
[9] = tested on: Mycobacterium tuberculosis; experiment: Antimycobacterial activity against isoniazid, rifampin, ethambutol resistant Mycobacterium tuberculosis isolate NJT5310 expressing embB codon 306 ATG-CTG mutant at 37 degC after 3 to 4 weeks by radiometric Bactec 460TB method; assay type: functional
[10] = tested on: Mycobacterium tuberculosis; experiment: Antimycobacterial activity against isoniazid, rifampin, ethambutol resistant Mycobacterium tuberculosis isolate NJT5310 expressing embB codon 306 ATG-ATC mutant at 37 degC after 3 to 4 weeks by radiometric Bactec 460TB method; assay type: functional
[11] = tested on: Mycobacterium tuberculosis; experiment: Antimycobacterial activity against isoniazid, rifampin, ethambutol resistant Mycobacterium tuberculosis isolate NJT5310 expressing embB codon 306 ATG-ATA mutant at 37 degC after 3 to 4 weeks by radiometric Bactec 460TB method; assay type: functional
[12] = tested on: Mycobacterium tuberculosis; experiment: Antimycobacterial activity against isoniazid, rifampin, ethambutol resistant Mycobacterium tuberculosis isolate NJT5310 expressing embB codon 306 ATG mutant at 37 degC after 3 to 4 weeks by radiometric Bactec 460TB method; assay type: functional
[13] = tested on: Mycobacterium tuberculosis; experiment: Antimycobacterial activity against isoniazid, rifampin, ethambutol resistant Mycobacterium tuberculosis isolate 5310 at 37 degC after 3 to 4 weeks by radiometric Bactec 460TB method; assay type: functional
[14] = tested on: Mycobacterium tuberculosis; experiment: Antimycobacterial activity against Mycobacterium tuberculosis isolate NJT210 expressing embB codon 306 CTG-ATG mutant at 37 degC after 10 to 11 days by radiometric Bactec 460TB method; assay type: functional
[15] = tested on: Mycobacterium tuberculosis; experiment: Antimycobacterial activity against Mycobacterium tuberculosis isolate NJT210 expressing embB codon 306 CTG mutant at 37 degC after 10 to 11 days by radiometric Bactec 460TB method; assay type: functional
[16] = tested on: Mycobacterium tuberculosis; experiment: Antimycobacterial activity against Mycobacterium tuberculosis isolate NJT210 expressing embB codon 306 ATC mutant at 37 degC after 10 to 11 days by radiometric Bactec 460TB method; assay type: functional
[17] = tested on: Mycobacterium tuberculosis; experiment: Antimycobacterial activity against Mycobacterium tuberculosis isolate NJT210 expressing embB codon 306 ATA mutant at 37 degC after 10 to 11 days by radiometric Bactec 460TB method; assay type: functional
[18] = tested on: Mycobacterium tuberculosis; experiment: Antimycobacterial activity against Mycobacterium tuberculosis isolate NJT210 expressing embB codon 306 CTG mutant assessed as bacterial growth rate at 0.04 ug/ml by radiometric Bactec 460TB method; assay type: functional, organism-based; how it was run: as §1
[19] = tested on: Mycobacterium tuberculosis; experiment: Antimycobacterial activity against Mycobacterium tuberculosis isolate NJT210 expressing embB codon 306 ATC-ATG mutant at 37 degC after 10 to 11 days by radiometric Bactec 460TB method; assay type: functional
[20] = tested on: Mycobacterium tuberculosis; experiment: Antimycobacterial activity against Mycobacterium tuberculosis isolate NJT210 expressing embB codon 306 GTG mutant at 37 degC after 10 to 11 days by radiometric Bactec 460TB method; assay type: functional
[21] = tested on: Mycobacterium tuberculosis; experiment: Antimycobacterial activity against rifampin, ethambutol resistant Mycobacterium tuberculosis isolate A2558 at 37 degC after 3 to 4 weeks by radiometric Bactec 460TB method; assay type: functional
[22] = tested on: Mycobacterium tuberculosis; experiment: Antimycobacterial activity against rifampin, ethambutol resistant Mycobacterium tuberculosis isolate 5041 at 37 degC after 3 to 4 weeks by radiometric Bactec 460TB method; assay type: functional

What does the source list for `NNC(=O)c1ccncc1` [ISONIAZID]?
Activity [1]: Active; Activity [2]: inactive; MIC [3]: 0.05 µg/mL (≈ 0.365 µM); MIC [4]: 0.05 µg/mL (≈ 0.365 µM); MIC [5]: 0.05 µg/mL (≈ 0.365 µM); MIC [6]: 0.07 µg/mL (≈ 0.51 µM); MIC [7]: 0.07 µg/mL (≈ 0.51 µM); MIC [8]: 2.5 µg/mL (≈ 18.2 µM); MIC [9]: 2.5 µg/mL (≈ 18.2 µM); MIC [10]: 2.5 µg/mL (≈ 18.2 µM); MIC [11]: 2.5 µg/mL (≈ 18.2 µM); MIC [12]: 2.5 µg/mL (≈ 18.2 µM); MIC [13]: 2.5 µg/mL (≈ 18.2 µM); MIC [14]: 0.05 µg/mL (≈ 0.365 µM); MIC [15]: 0.05 µg/mL (≈ 0.365 µM); MIC [16]: 0.05 µg/mL (≈ 0.365 µM); MIC [17]: 0.05 µg/mL (≈ 0.365 µM); Activity [18]: inactive; MIC [19]: 0.05 µg/mL (≈ 0.365 µM); MIC [20]: 0.05 µg/mL (≈ 0.365 µM)

With `CO[C@H]1/C=C/O[C@@]2(C)Oc3c(C)c(O)c4c(O)c(c(/C=N/N5CCN(C)CC5)c(O)c4c3C2=O)NC(=O)/C(C)=C\C=C\[C@H](C)[C@H](O)[C@@H](C)[C@@H](O)[C@@H](C)[C@H](OC(C)=O)[C@@H]1C` [RIFAMPIN] as the compound, how does the MIC [3] read?
The MIC was 0.05 µg/mL (≈ 0.0608 µM).

What about the MIC [4] of the same compound?
Its MIC is 0.05 µg/mL (≈ 0.0608 µM).

And the MIC [5]?
The MIC was 0.05 µg/mL (≈ 0.0608 µM).

And the MIC [6]?
Its MIC is over 240 µg/mL.

And the MIC [7]?
Its MIC is over 240 µg/mL.

And the MIC [8]?
The MIC was over 240 µg/mL.

And the MIC [9]?
Its MIC is over 240 µg/mL.

And the MIC [10]?
Its MIC is over 240 µg/mL.

And the MIC [11]?
Its MIC is over 240 µg/mL.

And the MIC [12]?
The MIC was over 240 µg/mL.

What about the MIC [13] of the same compound?
The MIC was over 240 µg/mL.

What about the MIC [14] of the same compound?
Its MIC is 0.05 µg/mL (≈ 0.0608 µM).

What about the MIC [15] of the same compound?
Its MIC is 0.05 µg/mL (≈ 0.0608 µM).

And the MIC [16]?
The MIC was 0.05 µg/mL (≈ 0.0608 µM).

What about the MIC [17] of the same compound?
Its MIC is 0.05 µg/mL (≈ 0.0608 µM).

And the Activity [18]?
Its Activity is “inactive”.

And the MIC [19]?
Its MIC is 0.05 µg/mL (≈ 0.0608 µM).

What about the MIC [20] of the same compound?
Its MIC is 0.05 µg/mL (≈ 0.0608 µM).

Which results are given for `CC[C@@H](CO)NCCN[C@@H](CC)CO` [ETHAMBUTOL]?
MIC [3]: 8 µg/mL (≈ 39.2 µM); MIC [4]: 14 µg/mL (≈ 68.5 µM); MIC [5]: 14 µg/mL (≈ 68.5 µM); MIC [21]: 5 µg/mL (≈ 24.5 µM); MIC [22]: 8 µg/mL (≈ 39.2 µM); MIC [6]: 3 µg/mL (≈ 14.7 µM); MIC [7]: 20 µg/mL (≈ 97.9 µM); MIC [8]: 28 µg/mL (≈ 137 µM); MIC [9]: 20 µg/mL (≈ 97.9 µM); MIC [10]: 16 µg/mL (≈ 78.3 µM); MIC [11]: 16 µg/mL (≈ 78.3 µM); MIC [12]: 3 µg/mL (≈ 14.7 µM); MIC [13]: 28 µg/mL (≈ 137 µM); MIC [14]: 2 µg/mL (≈ 9.79 µM); MIC [15]: 8.5 µg/mL (≈ 41.6 µM); MIC [16]: 7 µg/mL (≈ 34.3 µM); MIC [17]: 7 µg/mL (≈ 34.3 µM); MIC [19]: 2 µg/mL (≈ 9.79 µM); MIC [20]: 14 µg/mL (≈ 68.5 µM)
